Experimental data published in ChEMBL document CHEMBL3734720, “Synthesis of thiophene-thiosemicarbazone derivatives and evaluation of their in vitro and in vivo antitumor activities” (Eur J Med Chem, 2015).

Tests used:
[1] = Antiproliferative activity against human NCI-ADR-RES cells assessed as growth inhibition after 48 hrs by SRB assay; assay type: functional
Summary of the method: (§1)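 Cells exposed 48 h at 37 °C, 5% CO2 to 0.25, 2.5, 25 and 250 µg/mL in DMSO/RPMI (final DMSO 0.1%); doxorubicin standard at 0.025–25 µg/mL. Plates fixed with 50% TCA before (T0) and after treatment; protein content read by sulforhodamine B at 540 nm. GI50 (µM) from nonlinear regression of concentration–response curves; triplicate.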

K562 = experiment: Antiproliferative activity against human K562 cells assessed as growth inhibition after 48 hrs by SRB assay; assay type: functional; details: K562, 48 h; summary of the method: as §1
786-0 [2] = experiment: Cell cycle arrest in human 786-0 cells assessed as accumulation at G2/M phase at 25 uM after 24 hrs by propidium iodide based flow cytometric analysis (reference value: 35.7 +/- 0.9%); assay type: functional
[3] = Antitumor activity against mouse EAT implanted in Balb/C mouse assessed as change in paw volume at 100 mg/kg, po administered on day 3 post tumor inoculation measured on day 15 by plethysmometer analysis (reference value: 166.5 +/- 6.0%); assay type: functional
786-0 [4] = experiment: Induction of cell death in human 786-0 cells assessed as phosphatidylserine externalization at 50 uM after 24 hrs by annexin V/7-amino-actinomycin D double staining based flow cytometric analysis (reference value: 3.8 +/- 0.5%); assay type: functional
[5] = Antiproliferative activity against human PC3 cells assessed as growth inhibition after 48 hrs by SRB assay; assay type: functional; details: PC-3, 48 h; summary of the method: as §1
[6] = Antitumor activity against mouse EAT implanted in Balb/C mouse assessed as change in paw volume at 30 mg/kg, po administered on day 3 post tumor inoculation measured on day 12 by plethysmometer analysis (reference value: 125.5 +/- 7.5%); assay type: functional
MCF7 = experiment: Antiproliferative activity against human MCF7 cells assessed as growth inhibition after 48 hrs by SRB assay; assay type: functional; details: MCF7, 48 h; summary of the method: as §1
[7] = Antitumor activity against mouse EAT implanted in Balb/C mouse assessed as change in paw volume at 300 mg/kg, po administered on day 3 post tumor inoculation measured on day 15 by plethysmometer analysis (reference value: 166.5 +/- 6.0%); assay type: functional
[8] = Antitumor activity against mouse EAT implanted in Balb/C mouse assessed as change in paw volume at 300 mg/kg, po administered on day 3 post tumor inoculation measured on day 3 by plethysmometer analysis (reference value: 40.2 +/- 7.0%); assay type: functional
[9] = Acute toxicity in Balb/C mouse assessed as survival rate at 200 mg/kg, po; assay type: organism-based; details: in vivo
Summary of the method: (§2)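 Fixed dose procedure following OECD guideline; Balb/C mice (20-35 g) fasted 16 h, groups of 5 given single oral doses stepwise at 600, 400 and 200 mgKg-1; survival and clinical signs of pain, suffering and impending death recorded per OECD guidance.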

[10] = Antitumor activity against mouse EAT implanted in Balb/C mouse assessed as change in paw volume at 30 mg/kg, po administered on day 3 post tumor inoculation measured on day 9 by plethysmometer analysis (reference value: 95.5 +/- 5.2%); assay type: functional
[11] = Antitumor activity against mouse EAT implanted in Balb/C mouse assessed as change in paw volume at 30 mg/kg, po administered on day 3 post tumor inoculation measured on day 15 by plethysmometer analysis (reference value: 166.5 +/- 6.0%); assay type: functional
[12] = Antiproliferative activity against human HaCaT cells assessed as growth inhibition after 48 hrs by SRB assay; assay type: cell-based; summary of the method: as §1
[13] = Antitumor activity against mouse EAT implanted in Balb/C mouse assessed as change in paw volume at 100 mg/kg, po administered on day 3 post tumor inoculation measured on day 12 by plethysmometer analysis (reference value: 125.5 +/- 7.5%); assay type: functional
786-0 [14] = experiment: Cytotoxicity against human 786-0 cells assessed as compound concentration required to inhibit total growth after 24 hrs by SRB assay; assay type: functional; details: 786-0, 24 h
Summary of the method: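 786-0 cells treated 24 h with 25, 50, 100 and 200 µM; growth measured by sulforhodamine B staining. Concentration giving total growth inhibition (TGI) calculated from the concentration–response data.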

786-0 [15] = experiment: Induction of cell death in human 786-0 cells assessed as loss of cell membrane integrity at 50 uM after 24 hrs by annexin V/7-amino-actinomycin D double staining based flow cytometric analysis (reference value: 3.6+/- 0.8%); assay type: functional
786-0 [16] = experiment: Antiproliferative activity against human 786-0 cells assessed as growth inhibition after 48 hrs by SRB assay; assay type: functional; details: 786-0, 48 h; summary of the method: as §1
[17] = Antitumor activity against mouse EAT implanted in Balb/C mouse assessed as change in paw volume at 300 mg/kg, po administered on day 3 post tumor inoculation measured on day 6 by plethysmometer analysis (reference value: 86.1 +/- 5.7%); assay type: functional
786-0 [18] = experiment: Cell cycle arrest in human 786-0 cells assessed as accumulation at S phase at 25 uM after 24 hrs by propidium iodide based flow cytometric analysis (reference value: 14.6 +/- 1.3%); assay type: functional
[19] = Antitumor activity against mouse EAT implanted in Balb/C mouse assessed as change in paw volume at 100 mg/kg, po administered on day 3 post tumor inoculation measured on day 9 by plethysmometer analysis (reference value: 95.5 +/- 5.2%); assay type: functional
[20] = Antitumor activity against mouse EAT implanted in Balb/C mouse assessed as change in paw volume at 300 mg/kg, po administered on day 3 post tumor inoculation measured on day 9 by plethysmometer analysis (reference value: 95.5 +/- 5.2%); assay type: functional
786-0 [21] = experiment: Induction of cell death in human 786-0 cells assessed as phosphatidylserine externalization at 50 uM after 18 hrs by annexin V/7-amino-actinomycin D double staining based flow cytometric analysis (reference value: 7.2 +/- 1.4%); assay type: functional
786-0 [22] = experiment: Cell cycle arrest in human 786-0 cells assessed as accumulation at Sub G1 phase at 25 uM after 24 hrs by propidium iodide based flow cytometric analysis (reference value: 3.0 +/- 0.7%); assay type: functional
[23] = Acute toxicity in Balb/C mouse assessed as survival rate at 600 mg/kg, po; assay type: organism-based; details: in vivo; summary of the method: as §2
[24] = Acute toxicity in Balb/C mouse assessed as survival rate at 400 mg/kg, po; assay type: organism-based; details: in vivo; summary of the method: as §2
NCI-H460 = experiment: Antiproliferative activity against human NCI-H460 cells assessed as growth inhibition after 48 hrs by SRB assay; assay type: functional; details: NCI-H460, 48 h; summary of the method: as §1
786-0 [25] = experiment: Cytotoxicity against human 786-0 cells assessed as compound concentration required to cause 50% cell death after 24 hrs by SRB assay; assay type: functional; details: 786-0, 24 h, read-out: LC50 (the source's name)
Summary of the method: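 786-0 cells exposed 24 h to 25, 50, 100 and 200 µM; growth measured by sulforhodamine B staining of TCA-fixed cells (540 nm) with time-zero plate; LC50 (50% cell death) and TGI derived by non-linear regression.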

[26] = Antitumor activity against mouse EAT implanted in Balb/C mouse assessed as change in paw volume at 30 mg/kg, po administered on day 3 post tumor inoculation measured on day 3 by plethysmometer analysis (reference value: 40.2 +/- 7.0%); assay type: functional

S=C(N/N=C/c1cccs1)Nc1ccc(Br)cc1 gave a GI50 [1] of 1.7 µM, a GI50 (K562) greater than 100 µM and an Activity (786-0 [2]) of 35.9%. For the same compound, the Activity [3] was 118.6%, the Activity (786-0 [4]) was 21.9% and the GI50 [5] was 79.4 µM. The Activity [6] was 36.3%, the GI50 (MCF7) was less than 0.74 µM and the Activity [7] was 106%. For the same compound, the Activity [8] was 39.4%, the survival [9] was 100% and the Activity [10] was 57.1%. It also gave an Activity [11] of 82%, a GI50 at 48 h [12] of 0.8 µM and an Activity [13] of 75.8%. For the same compound, the TGI (786-0 [14]) was 28 µM, the Activity (786-0 [15]) was 35.7% and the GI50 (786-0 [16]) was 4.5 µM. The Activity [17] was 75.1%, the Activity (786-0 [18]) was 13.9% and the Activity [19] was 73.7%. It also gave an Activity [20] of 72.8%, an Activity (786-0 [21]) of 15.5% and an Activity (786-0 [22]) of 5.4%. For the same compound, the survival [23] was 100%, the survival [24] was 100% and the GI50 (NCI-H460) was 4.7 µM. For the same compound, the CC50 (786-0 [25]) was 91.8 µM and the Activity [26] was 26.8%.
